Assay results taken from publication PMC4002122 (Chemical Research in Toxicology, 2014).

How the values were obtained:
Format in all cases: in vitro ADME
UGT1A4 = molecular target: T1, UGT1A4 (Homo sapiens, UniProt P22310); assay: Screening of recombinant UGT1A4 for glucuronidation activity; settings: 250 μM substrate, 5 μg protein, 60 min, 37 °C
T1 sequence (P22310 29-534): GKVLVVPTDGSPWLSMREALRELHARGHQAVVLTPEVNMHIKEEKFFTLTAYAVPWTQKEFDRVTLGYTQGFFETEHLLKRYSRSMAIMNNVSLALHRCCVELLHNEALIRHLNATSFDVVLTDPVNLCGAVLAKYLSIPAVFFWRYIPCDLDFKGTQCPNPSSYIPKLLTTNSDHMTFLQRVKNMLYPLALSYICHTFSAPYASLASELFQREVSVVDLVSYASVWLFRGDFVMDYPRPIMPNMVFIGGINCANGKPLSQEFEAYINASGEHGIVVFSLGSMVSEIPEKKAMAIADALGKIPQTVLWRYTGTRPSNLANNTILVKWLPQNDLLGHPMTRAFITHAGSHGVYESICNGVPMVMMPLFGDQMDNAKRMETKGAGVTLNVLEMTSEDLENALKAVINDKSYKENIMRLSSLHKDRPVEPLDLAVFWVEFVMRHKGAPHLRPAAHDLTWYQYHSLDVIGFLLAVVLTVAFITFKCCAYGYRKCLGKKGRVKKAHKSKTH
In short: (§1)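 UGT1A1, 1A3, 1A4 and 1A6–1A10 were His-tagged and expressed in baculovirus-infected Sf9 cells; UGT2B4, 2B7, 2B15 and 2B17 were commercial membranes run per supplier protocol. 5 μg membrane protein with 250 μM substrate, 2 mM UDP-GlcUA, Tris–HCl pH 7.4, MgCl2, saccharolactone, 2% DMSO; 37 °C, 60 min; no-substrate controls. Products measured by HPLC-UV/vis; β-glucuronidase hydrolysis separated O- from carboxyl glucuronides.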

UGT1A7 = molecular target: T2, UGT1A7 (Homo sapiens, UniProt Q9HAW7); assay: Screening of recombinant UGT1A7 for glucuronidation activity; settings: 250 μM substrate, 5 μg protein, 60 min, 37 °C
T2 sequence (Q9HAW7 26-530): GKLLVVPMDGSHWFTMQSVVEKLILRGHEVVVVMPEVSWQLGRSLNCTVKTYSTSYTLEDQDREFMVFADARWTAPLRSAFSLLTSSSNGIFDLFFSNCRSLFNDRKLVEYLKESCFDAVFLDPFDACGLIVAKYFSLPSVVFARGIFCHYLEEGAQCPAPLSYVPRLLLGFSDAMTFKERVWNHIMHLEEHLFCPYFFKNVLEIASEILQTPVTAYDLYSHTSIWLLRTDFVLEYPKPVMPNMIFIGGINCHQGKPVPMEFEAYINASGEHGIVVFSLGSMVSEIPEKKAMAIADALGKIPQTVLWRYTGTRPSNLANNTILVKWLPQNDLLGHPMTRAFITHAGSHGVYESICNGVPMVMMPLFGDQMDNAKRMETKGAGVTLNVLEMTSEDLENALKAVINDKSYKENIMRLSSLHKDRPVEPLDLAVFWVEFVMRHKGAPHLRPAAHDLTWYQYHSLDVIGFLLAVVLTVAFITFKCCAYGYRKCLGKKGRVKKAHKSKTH
In short: as §1

UGT1A10 [1] = molecular target: T3, UGT1A10 (Homo sapiens, UniProt Q9HAW8); assay: Screening of recombinant UGT1A10 for glucuronidation activity; settings: 250 μM substrate, 5 μg protein, 60 min, 37 °C
T3 sequence (Q9HAW8 26-530): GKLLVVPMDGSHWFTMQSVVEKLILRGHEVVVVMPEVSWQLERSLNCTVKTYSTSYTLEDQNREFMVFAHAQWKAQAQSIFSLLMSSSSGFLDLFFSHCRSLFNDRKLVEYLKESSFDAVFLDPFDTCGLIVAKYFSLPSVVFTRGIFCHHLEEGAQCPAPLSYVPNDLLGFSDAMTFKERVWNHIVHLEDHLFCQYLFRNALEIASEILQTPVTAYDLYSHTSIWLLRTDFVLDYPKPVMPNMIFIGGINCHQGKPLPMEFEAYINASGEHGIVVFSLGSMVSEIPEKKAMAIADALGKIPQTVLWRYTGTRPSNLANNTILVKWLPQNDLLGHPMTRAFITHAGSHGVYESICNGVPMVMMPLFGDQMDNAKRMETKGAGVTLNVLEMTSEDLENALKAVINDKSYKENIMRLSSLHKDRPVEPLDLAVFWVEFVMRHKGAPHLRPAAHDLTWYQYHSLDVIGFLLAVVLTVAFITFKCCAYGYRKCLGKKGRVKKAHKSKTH
In short: as §1

UGT2B15 = molecular target: T4, UGT2B15 (Homo sapiens, UniProt P54855); assay: Screening of recombinant UGT2B15 for glucuronidation activity; settings: 250 μM substrate, 5 μg protein, 60 min, 37 °C
T4 sequence (P54855 24-530): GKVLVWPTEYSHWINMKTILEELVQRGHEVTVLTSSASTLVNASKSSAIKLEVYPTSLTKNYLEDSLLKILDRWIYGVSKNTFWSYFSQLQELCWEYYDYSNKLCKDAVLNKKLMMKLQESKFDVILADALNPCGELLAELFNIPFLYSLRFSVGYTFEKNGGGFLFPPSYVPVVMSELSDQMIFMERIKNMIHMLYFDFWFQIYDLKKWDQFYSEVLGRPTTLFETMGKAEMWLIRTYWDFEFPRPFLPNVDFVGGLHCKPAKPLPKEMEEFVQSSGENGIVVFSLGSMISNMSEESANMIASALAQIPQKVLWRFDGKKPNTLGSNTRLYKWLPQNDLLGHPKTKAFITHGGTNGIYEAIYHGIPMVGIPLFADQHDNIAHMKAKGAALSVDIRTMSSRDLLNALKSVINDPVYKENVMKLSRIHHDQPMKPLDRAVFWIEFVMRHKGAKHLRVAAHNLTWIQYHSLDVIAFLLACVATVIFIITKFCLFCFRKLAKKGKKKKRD
In short: as §1

UGT1A8 = molecular target: T5, UGT1A8 (Homo sapiens, UniProt Q9HAW9); assay: Steady state kinetics of glucuronidation by recombinant UGT1A8
T5 sequence (Q9HAW9 26-530): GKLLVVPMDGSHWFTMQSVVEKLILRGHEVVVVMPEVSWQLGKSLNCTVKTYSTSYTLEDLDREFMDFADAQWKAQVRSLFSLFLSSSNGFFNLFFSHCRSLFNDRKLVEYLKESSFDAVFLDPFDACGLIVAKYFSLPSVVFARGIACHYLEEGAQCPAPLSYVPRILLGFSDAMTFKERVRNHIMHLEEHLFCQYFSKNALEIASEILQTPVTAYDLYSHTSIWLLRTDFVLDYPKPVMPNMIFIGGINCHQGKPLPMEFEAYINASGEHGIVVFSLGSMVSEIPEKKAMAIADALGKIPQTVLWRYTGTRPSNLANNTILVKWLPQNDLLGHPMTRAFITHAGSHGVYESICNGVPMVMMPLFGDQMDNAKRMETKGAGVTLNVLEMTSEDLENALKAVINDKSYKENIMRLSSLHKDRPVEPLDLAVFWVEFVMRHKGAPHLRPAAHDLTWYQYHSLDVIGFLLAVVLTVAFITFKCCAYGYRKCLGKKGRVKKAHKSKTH

UGT1A10 [2] = molecular target: T3, UGT1A10; assay: Steady state kinetics of glucuronidation by recombinant UGT1A10

SMILES	glucuronidation activity (glucuronide formed) (UGT1A4)	glucuronidation activity (glucuronide formed) (UGT1A7)	glucuronidation activity (glucuronide formed) (UGT1A10 [1])	glucuronidation activity (glucuronide formed) (UGT2B15)	NI-12a-COO-gluc formation (UGT1A8; COO-glucuronide)	kinetic model (UGT1A8; NI-12a-O-gluc formation)	Ks (UGT1A8; NI-12a-O-gluc formation, USI model)	NI-12a-COO-gluc formation (UGT1A10 [2]; COO-glucuronide)	kinetic model (UGT1A10 [2]; NI-12a-O-gluc formation)	NI-ST-05–N–O-gluc formation (UGT1A8; N–O-glucuronide)	Vmax (UGT1A10 [2]; C=N–O-glucuronidation of NI-ST-05)	Vmax (UGT1A10 [2]; NI-ST-05–N–O-gluc formation)	kinetic model (UGT1A10 [2]; NI-ST-05–N–O-gluc formation)	n (Hill coefficient) (UGT1A10 [2]; NI-ST-05–N–O-gluc formation)
COc1cc(/C=C/c2cc([N+](=O)[O-])c(O)c([N+](=O)[O-])c2)cc(OC)c1 [DNR-1, (E)-4-(3,5-dimethoxystyryl)-2,6-dinitrophenol]	No activity	No activity	No activity	No activity										
COc1ccc(/C=C(/C(=O)O)c2cc(OC)c(OC)c(OC)c2)cc1O [NI-12a, (E)-3-(3-hydroxy-4-methoxyphenyl)-2-(3,4,5-trimethoxyphenyl)acrylic acid]	not active	only the hydroxyl metabolite	only the hydroxyl metabolite		not produced	uncompetitive substrate inhibition and USI	950 ± 449 µM	not produced	Michaelis–Menten and M–M					
COc1ccc(C=Cc2cc(OC)cc(OC)c2/C=N/O)cc1 [NI-ST-05, (E)-2,4-dimethoxy-6-(4-methoxystyryl)benzaldehyde oxime]	inactive	inactive	catalyzed the formation of the C=N–O-glucuronide	inactive						not produced	0.65 nm/mg protein/min	0.65 ± 0.017 nmol/mg/min	Hill	3.4
